Assays:
[1] = biological target: T1, 5-hydroxytryptamine receptor 7 (Homo sapiens, UniProt P34969); assay: Displacement of [3H]LSD from human 5-HT7A receptor expressed in HEK cells by radioligand binding assay relative to control; type: cell-based
NIH3T3 [2] = assay: Cytotoxicity against mouse NIH/3T3 cells assessed as reduction in cell viability after 48 hrs by MTT assay; type: cell-based; settings: NIH3T3, 48 h
How it was run: (§1)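 Cells exposed to compounds; viability read at 24, 48 and 72 h. Every experiment run in triplicate.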

NIH3T3 [3] = assay: Cytotoxicity against mouse NIH/3T3 cells assessed as reduction in cell viability after 24 hrs by MTT assay; type: cell-based; settings: NIH3T3, 24 h; how it was run: as §1
[4] = biological target: T2, Sodium-dependent noradrenaline transporter (Homo sapiens, UniProt P23975); assay: Displacement of [3H]Nisoxetine from human NET expressed in HEK cells by radioligand binding assay; type: cell-based
Histamine H2 receptor = Histamine H2 receptor (Homo sapiens, UniProt P25021); assay: Displacement of [3H]Cimetidine from human H2 receptor expressed in HEK cells by radioligand binding assay; type: cell-based
[5] = biological target: T2, Sodium-dependent noradrenaline transporter; assay: Displacement of [3H]Nisoxetine from human NET expressed in HEK cells by radioligand binding assay relative to control; type: cell-based
D(1B) dopamine receptor [6] = biological target: T3, D(1B) dopamine receptor (Homo sapiens, UniProt P21918); assay: Displacement of [3H]SCH23390 from human dopamine D5 receptor expressed in HEK293T cells by radioligand binding assay; type: cell-based
[7] = biological target: 5-hydroxytryptamine receptor 2B (Homo sapiens, UniProt P41595); assay: Displacement of [3H]LSD from human 5-HT2B receptor expressed in HEK cells by radioligand binding assay; type: cell-based
MDA-MB-231 = assay: Cytotoxicity against human MDA-MB-231 cells assessed as reduction in cell viability after 48 hrs by MTT assay; type: functional, cell-based; settings: MDA-MB-231, 48 h; how it was run: as §1
[8] = biological target: T1, 5-hydroxytryptamine receptor 7; assay: Displacement of [3H]LSD from human 5-HT7A receptor expressed in HEK cells by radioligand binding assay; type: cell-based
NIH3T3 [9] = assay: Cytotoxicity against mouse NIH/3T3 cells assessed as reduction in cell viability after 72 hrs by MTT assay; type: cell-based; settings: NIH3T3, 72 h; how it was run: as §1
[10] = biological target: Sodium-dependent serotonin transporter (Homo sapiens, UniProt P31645); assay: Displacement of [3H]Citalopram from human SERT expressed in HEK cells by radioligand binding assay relative to control; type: cell-based
[11] = biological target: T4, 5-hydroxytryptamine receptor 2C (Homo sapiens, UniProt P28335); assay: Displacement of [3H]Mesulergine from human 5-HT2C receptor expressed in HEK293FlpIN cells by radioligand binding assay; type: cell-based
T4 sequence (P28335 whole entry): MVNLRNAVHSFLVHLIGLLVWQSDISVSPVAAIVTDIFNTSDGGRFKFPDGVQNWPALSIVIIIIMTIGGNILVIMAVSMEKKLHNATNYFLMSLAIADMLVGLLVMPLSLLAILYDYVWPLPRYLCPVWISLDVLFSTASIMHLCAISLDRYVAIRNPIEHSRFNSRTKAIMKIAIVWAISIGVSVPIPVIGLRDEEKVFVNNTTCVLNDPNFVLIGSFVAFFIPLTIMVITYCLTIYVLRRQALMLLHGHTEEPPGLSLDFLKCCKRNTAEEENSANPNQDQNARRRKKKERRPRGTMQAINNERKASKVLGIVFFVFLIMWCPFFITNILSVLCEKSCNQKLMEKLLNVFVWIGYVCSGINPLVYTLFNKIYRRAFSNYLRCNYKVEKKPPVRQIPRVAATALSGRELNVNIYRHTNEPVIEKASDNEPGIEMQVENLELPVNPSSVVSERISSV

[12] = test system: Lewis lung carcinoma cell line; assay: Cytotoxicity against mouse LLC cells harboring […] assessed as reduction in cell viability after 48 hrs by MTT assay; type: functional, cell-based; how it was run: as §1
[13] = biological target: 5-hydroxytryptamine receptor 1D (Homo sapiens, UniProt P28221); assay: Displacement of [3H]5-CT from human 5-HT1D receptor expressed in HEK293T cells by radioligand binding assay relative to control; type: cell-based; design: concentration or dose not given beside the values; settings: concentration not given here
D(1B) dopamine receptor [14] = biological target: T3, D(1B) dopamine receptor; assay: Displacement of [3H]SCH23390 from human dopamine D5 receptor expressed in HEK293T cells by radioligand binding assay relative to control; type: cell-based; design: concentration or dose not given beside the values; settings: concentration not given here
[15] = biological target: Sodium-dependent dopamine transporter (Homo sapiens, UniProt Q01959); assay: Displacement of [3H]WIN35428 from human DAT expressed in HEK cells by radioligand binding assay relative to control; type: cell-based
[16] = biological target: 5-hydroxytryptamine receptor 6 (Homo sapiens, UniProt P50406); assay: Displacement of [3H]LSD from human 5-HT6 receptor expressed in HEK cells by radioligand binding assay; type: cell-based
[17] = biological target: Delta-type opioid receptor (Homo sapiens, UniProt P41143); assay: Displacement of [3H]DADLE from human DOR expressed in HEK cells by radioligand binding assay relative to control; type: cell-based; design: concentration or dose not given beside the values; settings: concentration not given here
D(2) dopamine receptor [18] = biological target: T5, D(2) dopamine receptor (Homo sapiens, UniProt P14416); assay: Displacement of [3H]N-methylspiperone from human dopamine D2 receptor expressed in stable fibroblast cells by radioligand binding assay relative to control; type: cell-based; design: concentration or dose not given beside the values; settings: concentration not given here
[19] = test system: Lewis lung carcinoma cell line; assay: Cytotoxicity against mouse LLC cells harboring […] assessed as reduction in cell viability after 72 hrs by MTT assay; type: functional, cell-based; how it was run: as §1
[20] = biological target: 5-hydroxytryptamine receptor 2A (Homo sapiens, UniProt P28223); assay: Displacement of [3H]Ketanserin from 5-HT2A receptor (unknown origin) by radioligand binding assay
Mu-type opioid receptor = Mu-type opioid receptor (Homo sapiens, UniProt P35372); assay: Displacement of [3H]DAMGO from human MOR expressed in HEK cells by radioligand binding assay relative to control; type: cell-based; design: concentration or dose not given beside the values; settings: concentration not given here
D(2) dopamine receptor [21] = biological target: T5, D(2) dopamine receptor; assay: Displacement of [3H]N-methylspiperone from human dopamine D2 receptor expressed in stable fibroblast cells by radioligand binding assay; type: cell-based
[22] = biological target: T6, 5-hydroxytryptamine receptor 5A (Homo sapiens, UniProt P47898); assay: Displacement of [3H]LSD from human 5-HT5A receptor expressed in Flp-In CHO cells by radioligand binding assay; type: cell-based
[23] = biological target: T6, 5-hydroxytryptamine receptor 5A; assay: Displacement of [3H]LSD from human 5-HT5A receptor expressed in Flp-In CHO cells by radioligand binding assay relative to control; type: cell-based; design: concentration or dose not given beside the values; settings: concentration not given here
Histamine H1 receptor [24] = biological target: T7, Histamine H1 receptor (Homo sapiens, UniProt P35367); assay: Displacement of [3H]Pyrilamine from human H1 receptor expressed in HEK cells by radioligand binding assay; type: cell-based
Histamine H1 receptor [25] = biological target: T7, Histamine H1 receptor; assay: Displacement of [3H]Pyrilamine from human H1 receptor expressed in HEK cells by radioligand binding assay relative to control; type: cell-based; design: concentration or dose not given beside the values; settings: concentration not given here
Mus musculus [26] = assay: Toxicity in C57BL/6J mouse assessed as reduction in alkaline phosphatase level at 5 mg/kg, ip treated daily for 7 consecutive days measured after 24 hrs post last dose […]; type: organism-based; settings: in vivo
How it was run: (§2)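 Female C57BL6 mice given 5 mg/kg i.p. daily for 7 days; blood taken at sacrifice 24 h after last dose for clinical chemistry panel: electrolytes, minerals, total protein, albumin, globulin, A/G ratio, BUN, ALT, AST, GLDH, cholestasis markers, ALP, bilirubin, amylase, creatine kinase.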

Mus musculus [27] = assay: Toxicity in C57BL/6J mouse assessed as increase in glutamate dehydrogenase level at 5 mg/kg, ip treated daily for 7 consecutive days measured after 24 hrs post last dose […]; type: organism-based; settings: in vivo; how it was run: as §2

Sequence of Delta-type opioid receptor (P41143 whole entry): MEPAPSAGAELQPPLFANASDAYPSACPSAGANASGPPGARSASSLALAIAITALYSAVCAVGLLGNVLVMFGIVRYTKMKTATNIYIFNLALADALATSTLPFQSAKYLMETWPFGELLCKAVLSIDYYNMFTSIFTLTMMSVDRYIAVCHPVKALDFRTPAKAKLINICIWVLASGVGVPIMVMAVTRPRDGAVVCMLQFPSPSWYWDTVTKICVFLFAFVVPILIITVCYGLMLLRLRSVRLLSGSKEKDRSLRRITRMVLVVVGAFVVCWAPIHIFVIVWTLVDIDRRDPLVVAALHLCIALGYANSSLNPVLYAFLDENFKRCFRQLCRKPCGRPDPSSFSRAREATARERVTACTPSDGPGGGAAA
T3 sequence (P21918 whole entry): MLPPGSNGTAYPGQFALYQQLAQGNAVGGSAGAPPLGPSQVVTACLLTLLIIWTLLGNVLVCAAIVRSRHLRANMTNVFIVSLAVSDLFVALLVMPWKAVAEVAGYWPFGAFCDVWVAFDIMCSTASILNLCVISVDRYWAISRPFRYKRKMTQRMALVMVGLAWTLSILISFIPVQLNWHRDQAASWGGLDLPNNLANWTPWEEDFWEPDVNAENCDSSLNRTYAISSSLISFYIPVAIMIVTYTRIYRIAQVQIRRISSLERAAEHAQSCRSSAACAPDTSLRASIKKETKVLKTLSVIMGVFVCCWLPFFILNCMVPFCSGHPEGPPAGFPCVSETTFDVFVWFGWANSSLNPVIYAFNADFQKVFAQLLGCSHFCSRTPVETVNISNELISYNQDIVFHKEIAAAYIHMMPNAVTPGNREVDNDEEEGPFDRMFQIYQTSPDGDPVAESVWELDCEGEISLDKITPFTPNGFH
T5 sequence (P14416 whole entry): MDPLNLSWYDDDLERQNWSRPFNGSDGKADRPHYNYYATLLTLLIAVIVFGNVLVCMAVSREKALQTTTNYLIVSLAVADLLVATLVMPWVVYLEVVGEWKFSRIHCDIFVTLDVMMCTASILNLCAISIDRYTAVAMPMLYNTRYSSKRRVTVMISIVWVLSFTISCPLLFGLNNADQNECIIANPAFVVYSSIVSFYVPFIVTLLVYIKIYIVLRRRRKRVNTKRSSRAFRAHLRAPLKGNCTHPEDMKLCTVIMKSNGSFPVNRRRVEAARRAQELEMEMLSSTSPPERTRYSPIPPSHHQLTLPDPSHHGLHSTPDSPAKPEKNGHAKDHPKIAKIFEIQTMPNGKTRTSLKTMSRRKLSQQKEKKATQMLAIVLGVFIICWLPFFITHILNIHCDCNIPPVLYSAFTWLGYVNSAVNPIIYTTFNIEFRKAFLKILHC
Sequence of 5-hydroxytryptamine receptor 2B (P41595 whole entry): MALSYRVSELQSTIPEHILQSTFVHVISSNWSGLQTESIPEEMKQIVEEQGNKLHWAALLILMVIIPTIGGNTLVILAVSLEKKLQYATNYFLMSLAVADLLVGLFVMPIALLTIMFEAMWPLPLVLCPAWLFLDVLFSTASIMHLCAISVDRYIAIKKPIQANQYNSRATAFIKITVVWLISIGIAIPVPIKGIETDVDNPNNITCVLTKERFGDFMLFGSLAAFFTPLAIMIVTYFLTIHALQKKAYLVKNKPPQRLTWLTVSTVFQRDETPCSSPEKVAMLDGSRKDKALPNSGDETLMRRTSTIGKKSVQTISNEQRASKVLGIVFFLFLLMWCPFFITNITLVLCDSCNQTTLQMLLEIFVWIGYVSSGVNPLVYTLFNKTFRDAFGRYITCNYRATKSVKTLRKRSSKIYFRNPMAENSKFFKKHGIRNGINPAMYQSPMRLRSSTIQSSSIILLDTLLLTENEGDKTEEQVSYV
Sequence of Sodium-dependent serotonin transporter (P31645 whole entry): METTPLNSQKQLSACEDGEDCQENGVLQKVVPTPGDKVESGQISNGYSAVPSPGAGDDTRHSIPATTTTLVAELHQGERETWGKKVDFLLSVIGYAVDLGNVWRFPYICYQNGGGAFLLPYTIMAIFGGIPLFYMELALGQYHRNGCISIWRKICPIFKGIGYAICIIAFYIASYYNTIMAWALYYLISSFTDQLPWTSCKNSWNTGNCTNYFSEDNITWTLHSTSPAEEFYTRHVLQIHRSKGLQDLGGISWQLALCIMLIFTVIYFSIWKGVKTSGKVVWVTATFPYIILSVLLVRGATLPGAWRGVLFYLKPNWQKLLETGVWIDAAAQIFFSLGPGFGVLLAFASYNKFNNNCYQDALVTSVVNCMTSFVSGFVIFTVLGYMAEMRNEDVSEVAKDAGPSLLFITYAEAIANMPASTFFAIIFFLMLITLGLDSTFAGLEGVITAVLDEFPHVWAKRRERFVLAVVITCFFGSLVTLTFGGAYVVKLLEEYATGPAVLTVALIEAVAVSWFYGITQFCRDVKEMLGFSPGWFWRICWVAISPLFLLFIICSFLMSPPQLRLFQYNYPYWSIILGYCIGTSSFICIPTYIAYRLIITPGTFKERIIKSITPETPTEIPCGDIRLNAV
Sequence of 5-hydroxytryptamine receptor 2A (P28223 whole entry): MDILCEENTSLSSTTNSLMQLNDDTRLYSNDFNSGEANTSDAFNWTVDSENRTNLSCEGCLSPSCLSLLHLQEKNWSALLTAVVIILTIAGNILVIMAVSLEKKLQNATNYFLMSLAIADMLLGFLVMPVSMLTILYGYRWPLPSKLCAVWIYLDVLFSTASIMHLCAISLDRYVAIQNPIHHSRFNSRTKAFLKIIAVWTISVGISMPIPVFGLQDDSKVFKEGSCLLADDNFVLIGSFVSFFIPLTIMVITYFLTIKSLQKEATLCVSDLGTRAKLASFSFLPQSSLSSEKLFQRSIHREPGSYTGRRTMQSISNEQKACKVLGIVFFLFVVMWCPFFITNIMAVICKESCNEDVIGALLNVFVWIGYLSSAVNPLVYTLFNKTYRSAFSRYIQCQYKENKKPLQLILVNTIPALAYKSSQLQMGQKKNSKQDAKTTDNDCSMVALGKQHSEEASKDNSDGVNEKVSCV
Sequence of Histamine H2 receptor (P25021 whole entry): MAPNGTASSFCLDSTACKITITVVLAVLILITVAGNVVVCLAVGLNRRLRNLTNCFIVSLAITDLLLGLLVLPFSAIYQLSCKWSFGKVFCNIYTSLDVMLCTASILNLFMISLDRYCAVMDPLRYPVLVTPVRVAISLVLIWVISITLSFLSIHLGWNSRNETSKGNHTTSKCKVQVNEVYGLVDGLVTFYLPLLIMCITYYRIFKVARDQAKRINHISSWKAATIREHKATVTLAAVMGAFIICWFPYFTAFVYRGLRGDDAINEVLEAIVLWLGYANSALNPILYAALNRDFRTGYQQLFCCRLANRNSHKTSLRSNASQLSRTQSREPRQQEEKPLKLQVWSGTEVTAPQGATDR
Sequence of 5-hydroxytryptamine receptor 1D (P28221 whole entry): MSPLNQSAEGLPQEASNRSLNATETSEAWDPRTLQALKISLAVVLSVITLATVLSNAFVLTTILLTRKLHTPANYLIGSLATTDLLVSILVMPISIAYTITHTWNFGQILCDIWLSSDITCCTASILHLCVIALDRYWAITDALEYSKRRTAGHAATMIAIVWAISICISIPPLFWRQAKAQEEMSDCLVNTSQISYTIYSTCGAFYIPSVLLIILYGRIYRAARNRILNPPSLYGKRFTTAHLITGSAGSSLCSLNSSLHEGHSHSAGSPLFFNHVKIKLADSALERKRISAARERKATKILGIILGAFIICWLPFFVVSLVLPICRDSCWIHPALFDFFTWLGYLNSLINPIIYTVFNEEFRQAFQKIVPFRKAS
T7 sequence (P35367 whole entry): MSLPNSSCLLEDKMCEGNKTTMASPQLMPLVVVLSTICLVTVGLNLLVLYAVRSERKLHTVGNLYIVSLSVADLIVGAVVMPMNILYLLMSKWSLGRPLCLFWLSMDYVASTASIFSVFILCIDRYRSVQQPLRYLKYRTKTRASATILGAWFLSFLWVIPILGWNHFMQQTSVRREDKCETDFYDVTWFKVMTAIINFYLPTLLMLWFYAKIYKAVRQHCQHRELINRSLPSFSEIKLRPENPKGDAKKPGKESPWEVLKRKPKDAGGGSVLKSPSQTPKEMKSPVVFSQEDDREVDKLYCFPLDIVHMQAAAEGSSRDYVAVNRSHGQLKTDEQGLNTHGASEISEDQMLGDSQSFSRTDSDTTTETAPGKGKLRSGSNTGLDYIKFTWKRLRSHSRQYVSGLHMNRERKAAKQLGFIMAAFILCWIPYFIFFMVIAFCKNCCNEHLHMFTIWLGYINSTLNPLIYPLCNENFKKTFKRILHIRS
T2 sequence (P23975 whole entry): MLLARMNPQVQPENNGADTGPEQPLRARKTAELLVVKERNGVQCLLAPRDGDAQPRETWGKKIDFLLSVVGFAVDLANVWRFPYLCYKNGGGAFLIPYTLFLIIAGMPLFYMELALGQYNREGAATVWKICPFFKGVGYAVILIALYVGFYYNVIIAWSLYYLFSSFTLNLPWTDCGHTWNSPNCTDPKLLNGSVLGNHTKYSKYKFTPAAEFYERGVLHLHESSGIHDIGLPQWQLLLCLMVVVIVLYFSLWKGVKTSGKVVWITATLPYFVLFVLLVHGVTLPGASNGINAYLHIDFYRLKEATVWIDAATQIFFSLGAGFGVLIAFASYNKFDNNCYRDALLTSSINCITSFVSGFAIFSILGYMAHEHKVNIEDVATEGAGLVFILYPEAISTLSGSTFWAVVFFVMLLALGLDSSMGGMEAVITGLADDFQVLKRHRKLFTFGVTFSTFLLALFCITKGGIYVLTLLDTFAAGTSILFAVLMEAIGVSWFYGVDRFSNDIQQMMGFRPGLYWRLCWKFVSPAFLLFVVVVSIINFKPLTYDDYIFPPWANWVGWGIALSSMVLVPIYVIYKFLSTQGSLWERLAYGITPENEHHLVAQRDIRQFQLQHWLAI

SMILES	inhibition (INH) [1]	IC50 (NIH3T3 [2])	IC50 (NIH3T3 [3])	Ki [4]	Ki (Histamine H2 receptor; read-out: Ki)	inhibition (INH) [5]	Ki ([7]; read-out: Ki)	IC50 (MDA-MB-231)	Ki [8]	IC50 (NIH3T3 [9])	Ki [11]	IC50 [12]	inhibition [13]	inhibition [17]	inhibition (D(2) dopamine receptor [18])	IC50 [19]	Ki [20]	inhibition (Mu-type opioid receptor)	Ki (D(2) dopamine receptor [21])	inhibition [23]	also measured
OC1(c2ccc(Cl)c(C(F)(F)F)c2)CCN(CCCC(c2ccccc2)c2ccccc2)CC1	82.1%	12 µM	12.2 µM	0.518 µM	0.278 µM	90.6%	0.374 µM	8.7 µM	0.326 µM	9.8 µM	2.13 µM	6.6 µM	83.3%	82.7%	100%	9.2 µM	1 µM	90.3%	0.038 µM	–	Ki (D(1B) dopamine receptor [6]): 0.121 µM; inhibition (INH) [10]: 83.7%; inhibition (D(1B) dopamine receptor [14]): 89.4%; inhibition (INH) [15]: 87.5%; Ki [16]: 1.69 µM; Ki ([22]; cho): Not Active
OC1(c2ccc(Cl)c(C(F)(F)F)c2)CCN(CCCC=C(c2ccc(F)cc2)c2ccc(F)cc2)CC1	78.8%	14.8 µM	37.2 µM	–	0.526 µM	–	2.2 µM	14.9 µM	10 µM	7.1 µM	1.6 µM	12 µM	–	74.1%	87.3%	11.2 µM	1.1 µM	90.6%	0.317 µM	21.4%	Ki (Histamine H1 receptor [24]; read-out: Ki): 0.718 µM; inhibition (Histamine H1 receptor [25]): 64.6%
OC1(c2ccc(Cl)c(C(F)(F)F)c2)CCN(CCCCN(c2ccc(F)cc2)c2ccc(F)cc2)CC1	57.1%	11.6 µM	12.1 µM	0.458 µM	–	88.2%	0.509 µM	11.5 µM	0.812 µM	6.4 µM	1.13 µM	10.6 µM	70.6%	68.9%	65.8%	8.2 µM	6.06 µM	61.5%	0.55 µM	50%	Ki (Histamine H2 receptor): Not Active; Ki (D(1B) dopamine receptor [6]): 0.744 µM; Ki (Histamine H1 receptor [24]): Not Active; inhibition (INH) [10]: 72.7%; inhibition (D(1B) dopamine receptor [14]): 84.6%; inhibition (INH) [15]: 86.6%; Ki [16]: 1.67 µM; Ki ([22]; read-out: Ki): 4.15 µM
OC1(c2ccc(Cl)c(C(F)(F)F)c2)CCN(CCCN(c2ccc(F)cc2)c2ccc(F)cc2)CC1	85.9%	5.6 µM	6.8 µM	0.902 µM	0.252 µM	97.4%	0.177 µM	5 µM	1.57 µM	4 µM	0.402 µM	5.7 µM	80.7%	65.9%	66.4%	4.1 µM	0.164 µM	97.4%	0.148 µM	67.7%	Ki (D(1B) dopamine receptor [6]): 0.437 µM; Ki (Histamine H1 receptor [24]; read-out: Ki): 0.814 µM; inhibition (Histamine H1 receptor [25]): 88.5%; inhibition (INH) [10]: 82.5%; inhibition (D(1B) dopamine receptor [14]): 100%; inhibition (INH) [15]: 83.4%; Ki [16]: 1.68 µM
OC1(c2ccc(Cl)c(C(F)(F)F)c2)CCN(CCCCCc2ccc(F)cc2)CC1	75.9%	11.8 µM	13.2 µM	–	0.401 µM	–	–	11.9 µM	1.12 µM	9.8 µM	2.55 µM	11.9 µM	50%	–	81.8%	8.2 to 9.8 µM	0.889 µM	86.2%	0.46 µM	16.4%	Ki [7]: Not Active; Ki (Histamine H1 receptor [24]; read-out: Ki): 0.718 µM; inhibition (Histamine H1 receptor [25]): 69.2%
OC1(c2ccc(Cl)c(C(F)(F)F)c2)CCN(CCCC(c2ccc(F)cc2)c2ccc(F)cc2)CC1 [PENFLURIDOL]	98.4%	6.09 µM	6.03 µM	0.588 µM	–	86.2%	0.184 µM	5 µM	0.28 µM	6.01 µM	0.881 µM	4.2 µM	91.3%	89.1%	71.5%	4.3 µM	0.361 µM	87%	0.159 µM	95%	Activity (Mus musculus [26]): Toxic; Ki (D(1B) dopamine receptor [6]): 0.125 µM; inhibition (Histamine H1 receptor [25]): 84%; Activity (Mus musculus [27]): Toxic; inhibition (INH) [10]: 92.7%; inhibition (D(1B) dopamine receptor [14]): 82.9%; inhibition (INH) [15]: 89.1%
